# A selection: hits, their analogues and other compounds. The true share with any hit is near 0.63%.
# TRPML3 agonist: agonists of human TRPML3 channel. Q8TDD5. HEK293 TRPML3-YFP, Fluo-8 calcium fluorescence; 100% = the carbachol control signal. activation, % at 3 µM. 0.29% of 220,000 active. AID 1448;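 active = activation above its plate's cutoff, the mean activation of the plate's test wells plus 3 SD, cut at about 12% in these data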;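 note: 0% = DMSO only wells and 100% = carbachol wells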
# Target sequence (Q8TDD5 whole entry, looked up): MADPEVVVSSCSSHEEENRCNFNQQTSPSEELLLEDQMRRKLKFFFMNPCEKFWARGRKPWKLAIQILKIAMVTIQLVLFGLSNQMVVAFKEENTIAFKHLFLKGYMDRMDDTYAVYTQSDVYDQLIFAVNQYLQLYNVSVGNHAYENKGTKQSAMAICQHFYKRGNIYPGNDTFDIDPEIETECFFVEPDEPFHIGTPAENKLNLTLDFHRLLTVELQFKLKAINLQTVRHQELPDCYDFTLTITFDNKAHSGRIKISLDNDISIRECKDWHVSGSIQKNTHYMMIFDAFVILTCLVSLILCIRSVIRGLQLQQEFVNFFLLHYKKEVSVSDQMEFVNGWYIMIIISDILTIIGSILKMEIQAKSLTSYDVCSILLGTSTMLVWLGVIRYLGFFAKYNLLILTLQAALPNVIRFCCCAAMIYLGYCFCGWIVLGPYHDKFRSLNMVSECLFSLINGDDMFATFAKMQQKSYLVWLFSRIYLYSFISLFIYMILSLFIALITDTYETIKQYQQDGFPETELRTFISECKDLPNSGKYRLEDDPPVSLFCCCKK
#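 Test system – HEK293 line with stable expression of human TRPML3-YFP channel · Control set – carbachol 87 µM final as high control (100%), DMSO as low control (0%) · Signal – Fluo-8 calcium dye fluorescence, ex 470-495, em 515-575 nm · Incubation – 1-h 37 °C dye load, 5-s basal, 120-s post-compound reads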
# TRPN1 ag: agonists of zebrafish TRPN1 channel; HEK293 zebrafish TRPN1-YFP, Fluo-8 calcium fluorescence; 100% = response to 87 µM carbachol; activation, % at 3 µM; 0.18% of 220,000 active;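 active = activation above its plate's cutoff, the mean activation of test wells on that plate plus 3 SD, cut at about 19% in these data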;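 note: 0% = DMSO alone and 100% = 87 µM carbachol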
#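 Material – zebrafish TRPN1-YFP in HEK293 cells · Doses – 3 µM single point · Schedule – dye 1 h 37 °C plus 30 min RT · Signal – Fluo-8 calcium fluorescence, excitation 470-495 nm, emission 515-575 nm · Read-out – % activation versus carbachol response · Control set – carbachol high, DMSO low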
# IDE inh: cellular human IDE inhibition | 0.41% of 320,000 active | P14735 | HEK cells, FAbetaB cleavage, fluorescence polarization | inhibition, % at 5.59 µM;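 active = percent inhibition above the average of all tested compounds plus 3 SD, set per screening campaign, cut at about 16% in these data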;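 note: IDE supplied by intact live HEK cells; FP after avidin binding of uncleaved biotin substrate so inhibition keeps polarization high; 0% = DMSO wells and 100% = 60 µM reference IDE inhibitor Ii1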
# IDE cell activ: IDE (human) activation, cell-based | HEK cells, FAbeta-B cleavage, fluorescence polarization; 0% vehicle, 100% cell-free pure enzyme wells | activation, % at 5.96 µM | AID 493087 | 0.073% of 340,000 active;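 active = activation above the mean of all tested compounds plus 3 SD, set per screening campaign, cut at about 17% in these data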
# IDE cell inh cf: cellular human IDE inhibition, confirmation; shares compounds with IDE inh; HEK cells, FAbetaB cleavage, fluorescence polarization; inhibition, % at 5.59 µM; 51% of 1,200 active;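 active = mean inhibition across triplicate wells above the cutoff set by the earlier primary insulin-degrading enzyme screen, cut at about 16% in these data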;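 note: 0% = DMSO wells and 100% = 60 µM reference IDE inhibitor Ii1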
# HEK cytotox: counter-screen for IDE inhibitors: cytotoxicity in HEK cells. inhibition, % at 5.59 µM. AID 449730. 28% of 1,200 active. HEK293 cytotoxicity, ATP luminescence. shares compounds with IDE inh; in the data active = inhibition above about 22%;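 note: 0% = vehicle wells and 100% = reference cytotoxic drug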
# FP fluor counter: counter-screen for IDE inhibitors: fluorescent artifacts | 30 tested, under 10 active | IC50, µM | FP counterscreen for fluorescent artifacts, IDE probe project | shares compounds with IDE inh; call rule not given here
# The depositor's hits bear a star; / = no result shown.
SMILES,TRPML3 agonist,TRPN1 ag,IDE inh,IDE cell activ,IDE cell inh cf,HEK cytotox,others
COc1cc2[nH]c(=O)n(C3CCCCC3)c(=O)c2cc1OC,1.0,-0.4,-5.6,3.6,/,/,
CC(=O)NC(c1ccc(C)cc1)c1cc([N+](=O)[O-])c2cccnc2c1O (configuration not stated),0.9,0.8,5.6,-4.9,/,/,
CCN1CCN(c2ccc(S(=O)(=O)N3CCCCC3)cc2NC(=O)c2ccc([N+](=O)[O-])s2)CC1,/,/,1.5,-1.0,/,/,
CN1CCS/C1=C/C=C1/SC(=S)N(Cc2ccccc2)C1=O,1.1,2.9,105.2*,-81.0,81.8*,15.3,
COc1cc(/C=C2/SC(=S)N(Cc3ccccc3)C2=O)ccc1OCC(=O)O,/,/,13.1,-2.0,/,/,
O=C(NCc1cccc(Br)c1)C1CC(c2ccccc2[N+](=O)[O-])=NO1 (configuration not stated),/,/,2.0,2.1,/,/,
C/C(=N\Nc1ccc([N+](=O)[O-])cc1)c1cc2ccccc2o1,2.2,2.1,18.2*,-19.9,8.4,9.8,
CC/C=C(/NC(C)=O)c1ccccc1,/,/,5.3,-3.7,/,/,
Oc1cccc2ccc(Nc3ccccn3)nc12,2.9,2.4,24.9*,-17.3,9.7,44.7*,
CCCNC(=O)Cn1sc2nc(C)cc(C)c2c1=O,2.5,2.9,40.1*,-48.2,13.7,41.6*,
O=c1/c(=C\c2ccc(O)cc2)sc2n1C(c1ccccc1)C(c1ccccc1)=NN=2 (configuration not stated),0.3,0.0,19.3*,-49.0,141.3*,12.5,
CCOc1ccc2[nH]c3c(N4CCN(C(=O)c5ccco5)CC4)ncnc3c2c1,-0.3,0.0,40.2*,/,16.1*,12.7,FP fluor counter=>54.7
CCC(C)(C)n1nnnc1C(c1ccc2ncccc2c1)N1CCN(c2nc3ccccc3s2)CC1 (configuration not stated),0.3,-0.1,18.1*,-9.7,10.7,25.9*,
Cn1c(SCCOc2ccc(Cl)cc2)nnc1-c1ccncc1,0.8,1.7,44.2*,-48.1,14.8,16.1,
CCC(=O)NC(c1ccc(C)cc1)c1cc([N+](=O)[O-])c2cccnc2c1O (configuration not stated),0.9,1.2,33.5*,6.1,0.7,39.1*,
CN1C2CCC1/C(=C\c1ccc(F)cc1)C(=O)/C2=C/c1ccc(F)cc1,0.4,0.1,-1.5,2.6,/,/,
CC12CCC(C(=O)N(CC(O)CN3CCN(Cc4ccccc4)CC3)C1=O)C2(C)C (configuration not stated),1.2,-0.8,0.1,/,/,/,
Nc1c(SCCC(=O)O)ccc2c1C(=O)c1ccccc1C2=O,/,/,16.8*,-3.4,11.4,13.8,
COC(=O)c1ccc2c(c1)C(C)(C)C(/C=C/c1ccc(O)cc1)=[N+]2C,5.2,7.0,16.2*,-25.4,20.6*,122.0*,
CCCCOc1ncnc2c1[nH]c1ccc(OCC)cc12,0.5,0.7,6.3,-2.9,/,/,
COc1cc(Cl)c(C)cc1NC(=O)CSc1nc2ccccc2o1,-1.8,-3.0,0.2,2.1,/,/,
Cc1cc(C)c2nc(/N=C(\N)NC(=O)c3ccccc3)nc(C)c2c1,1.1,0.2,16.8*,5.0,3.6,9.8,
Oc1[nH]c(=S)sc1C=C1N=c2ccccc2=N1,-0.2,0.1,-0.4,/,/,/,
CCN(CC)c1ccc(/C=C2\C(=N)N3N=C(CC(=O)N4CCOCC4)SC3=NC2=O)cc1,/,/,19.9*,-22.8,36.5*,6.0,
Fc1ccc2[nH]c3c(N4CCN(c5ccccc5)CC4)ncnc3c2c1,7.0,9.1,50.4*,-9.3,33.5*,55.1*,
SMILES,TRPML3 agonist,TRPN1 ag,IDE inh,IDE cell activ,IDE cell inh cf,HEK cytotox,others
CC(=O)N1CC[n+]2c(-c3ccc(Cl)cc3)csc21,-0.1,-0.2,22.5*,-14.3,1.8,13.9,
Cn1c(SCc2nc(-c3ccc(Cl)cc3)no2)nnc1-c1cccs1,0.3,-0.5,16.3*,-13.3,8.5,9.4,
Cc1nn(CC(=O)NCCCN2CCC(N3CCCCC3)CC2)c(=O)c2cc(-c3ccccc3)nn12,/,/,3.0,0.5,/,/,
CC(OC(=O)c1cccc(O)c1)C(=O)N(C)Cc1ccccc1 (configuration not stated),/,/,2.4,-4.2,/,/,
CCc1ccc(Cn2nnc(C(=O)Nc3cccc(C)c3)c2N)cc1,2.0,2.4,2.1,1.9,/,/,
CCOC(=O)C1=C(CSc2nc3c(cc2C#N)CCC3)OC(N)=C(C#N)C1c1ccccc1 (configuration not stated),2.3,4.7,17.4*,-7.9,0.1,7.8,
Nc1nc(Nc2cccc(F)c2)nc(NCc2ccco2)c1[N+](=O)[O-],-1.2,-1.7,-2.3,8.9,/,/,
O=C(N[C@@H](Cc1ccccc1)C(=O)N1CCN(S(=O)(=O)c2ccc(F)cc2)CC1)c1ccco1,/,/,/,-2.4,/,/,
CCCCCCNC(=O)N[C@H](C(=O)NCCC[C@H]1CN2C(=NC[C@H]2C)N1CCC(c1ccccc1)c1ccccc1)C(C)O (some centres not stated),/,/,16.4*,-16.5,5.2,37.7*,
COc1cccc(C2=CC(c3ccc(N(C)C)cc3)n3nnnc3N2)c1 (configuration not stated),6.2,7.6,44.4*,-27.4,37.2*,38.6*,
COc1ccc(C(=O)NC(=S)Nc2ccc3[nH]c(=O)[nH]c3c2)c(OC)c1,/,/,8.8,-2.8,/,/,
CCCn1c(Nc2nc3ccccc3n2C)nc2ccccc21,-1.2,-2.5,32.5*,-29.3,24.4*,7.9,
CC(OC(=O)/C(C#N)=C/c1ccc(N(C)C)cc1)C(=O)N(C)Cc1ccccc1 (configuration not stated),/,/,29.6*,-31.5,36.6*,17.6,
COc1cccc(-n2c(CN3CCN(c4ccccc4)CC3)nc3ccc([N+](=O)[O-])cc3c2=O)c1,0.3,-1.0,-3.4,5.0,/,/,
CCn1c(SCC(=O)Nc2nc(-c3ccc(C)cc3)cs2)nnc1-c1ccccc1,0.6,-0.7,16.2*,-13.2,6.4,20.6,
COc1cc(/C=N\NC(=O)c2ccc(-c3ccccc3)cc2)cc(Br)c1O,/,/,21.2*,-9.9,12.1,12.8,
COc1ccc(C(=O)NN2C(=O)C3CCC(C)(C2=O)C3(C)C)cc1 (configuration not stated),1.1,0.8,-4.4,2.9,/,/,
COc1cc(-c2noc(CCCC(=O)Nc3cccnc3)n2)cc(OC)c1OC,-0.5,0.0,16.2*,5.4,0.1,6.4,
c1ccc(Cn2ncc3c(NCc4ccco4)ncnc32)cc1,-0.1,-1.1,17.9*,-11.2,9.8,12.1,
CC(C)Nc1ncnc2c1cnn2Cc1ccccc1Cl,/,/,2.6,2.2,/,/,
Cn1c(SCC(=O)c2ccc3c(c2)Cc2ccccc2-3)nnc1-c1ccccc1,1.0,-0.3,28.0*,-43.5,13.7,11.6,
CN(C(=O)c1cccc(NC(=O)Cc2cccc([N+](=O)[O-])c2)c1)C1CCCC1,/,/,0.7,3.3,/,/,
CCOc1cc(NC(=O)c2cccs2)c(OCC)cc1NC(=O)CCC(=O)NCC1CCCO1 (configuration not stated),0.3,0.6,2.5,/,/,/,
Cc1ccc(-c2n[nH]c(=S)c3ccccc23)cc1S(=O)(=O)NCC1CCCO1 (configuration not stated),/,/,21.6*,-11.2,5.1,16.1,

# High-throughput results: PubChem, The Scripps Research Institute Molecular Screening Center
